From PubChem BioAssay
TAAR1 antag: human TAAR1 antagonism. Q96RJ0. CHO RD-HGA16 TAAR1, Fluo-8 calcium fluorescence, antagonist. inhibition, % at 3 µM. 1.5% of 360,000 active. AID 624466;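 active = inhibition above a per-plate cutoff, the mean inhibition of test compounds on that plate plus 3 SD, cut at about 49% in these data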;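 note: 0% = DMSO plus EC80 beta-PEA response and 100% = DMSO alone without agonist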
Target sequence (Q96RJ0 whole entry, looked up): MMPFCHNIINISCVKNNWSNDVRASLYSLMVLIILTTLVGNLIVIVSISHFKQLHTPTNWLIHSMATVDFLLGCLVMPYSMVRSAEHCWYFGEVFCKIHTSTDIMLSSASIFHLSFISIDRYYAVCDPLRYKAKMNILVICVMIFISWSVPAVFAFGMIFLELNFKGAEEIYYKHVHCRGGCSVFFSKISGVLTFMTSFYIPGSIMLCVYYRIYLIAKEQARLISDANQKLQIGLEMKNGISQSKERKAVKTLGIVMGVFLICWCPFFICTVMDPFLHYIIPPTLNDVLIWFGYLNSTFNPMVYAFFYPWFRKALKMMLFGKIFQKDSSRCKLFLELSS
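Test system – hTAAR1-expressing CHO RD-HGA16 cells, Gα16-coupled · Reagent – β-PEA at EC80 concentration, post-compound challenge · Compound dosing – 3 µM, single point · Timing – 140 s kinetic read after compound, 140 s after agonist · Detection – Fluo-8 intracellular calcium dye fluorescence, real-time kinetic reads · Control set – DMSO and EC80 PEA controls · Repeats – n of 1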
OX1R antag-1: antagonists of human orexin 1 receptor | CHO/OX1R cells, Fluo-8 calcium fluorescence, orexin A | inhibition, % at 5 µM | 0.43% of 330,000 active | AID 434989;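 active = inhibition above its plate's threshold, mean inhibition of all tested compounds on the plate plus 3 SD, cut at about 37% in these data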;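 note: 0% = orexin A challenge wells and 100% = SB-334867-A antagonist wells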
CHO parental Ca: counter-screen for OX1R antagonists: effect in parental CHO cells. parental CHO-K1, ATP-induced calcium, Fluo-8 fluorescence. inhibition, % at 5.6 µM. 0.63% of 330,000 active. AID 463079;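 active = inhibition above that plate's mean sample inhibition plus 3 SD, cut at about 26% in these data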;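 note: 0% = ATP-challenged DMSO wells and 100% = DMSO wells without ATP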
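Material: Parental CHO cells | Reagent: ATP | Compound dosing: Single nominal dose of 5.6 µM per compound | Detection: Intracellular calcium via Fluo-8 no-wash fluorescent dye | Read-out: % inhibition of ATP-induced calcium mobilization | Benchmarks: Low control ATP plus DMSO, high control DMSO only | Replicates: Singlicate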
OX1R antag-2: blocks the human orexin 1 receptor; O43613; OX1R-expressing cells, FRET antagonist read-out; inhibition, % at 6.6 µM; 1.8% of 330,000 active; AID 485270; in the data active = inhibition mostly above about 38%, no sharp cut-off; inactive = mostly below about 40%;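 note: 0% = agonist challenge alone and 100% = reference antagonist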
GalR3 antag: antagonists of human GalR3. O60755. HEK293 GalR3-CNG cAMP membrane potential fluorescence; galR3 body fused to GalR1 C-terminus. inhibition, % at 3 µM. 0.44% of 360,000 active;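 active = inhibition above the screen-wide average plus 3 SD, cut at about 13% in these data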;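 note: forskolin and galanin both at EC90 stimulate the cells; cAMP rise reported by CNG channel membrane potential dye signal; 0% = forskolin plus galanin with DMSO and 100% = forskolin alone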
TAAR1 ag: human TAAR1 agonism. Q96RJ0. 0.99% of 360,000 active. activation, % at 3 µM. CHO RD-HGA16 TAAR1, Fluo-8 calcium fluorescence; vehicle wells 0%, saturating PEA agonist 100%. AID 624467;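 active = activation above the mean activation of all test compounds in the run plus 3 SD, cut at about 38% in these data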
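System: CHO RD-HGA16 cells carrying human TAAR1 plus Gα16; Incubation: 17-24 h seeding, 75 min 37 °C dye, 30 min RT; Measured by: Fluo-8 fluorescence, 5 s baseline then 140 s kinetic read; Control set: DMSO and PEA EC100; Replication: single well for each compound.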
TAAR1 ag confirm: human TAAR1 agonism, confirmed; CHO RD-HGA16 TAAR1, Fluo-8 calcium fluorescence; scaled: DMSO 0%, maximal phenethylamine 100%; AID 651783; 82% of 2,400 active; activation, % at 3 µM; shares compounds with TAAR1 ag;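 active = activation above a cutoff set at the run's mean compound activation plus 3 SD, cut at about 39% in these data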
Ga16 ag counter: counter-screen for TAAR1 agonists: nonselective agonists in parental cells; activation, % at 3 µM; AID 651787; CHO-Ga16 parental, Fluo-8 calcium fluorescence; normalized to maximal ATP response, DMSO zero; shares compounds with TAAR1 ag; 50% of 2,400 active;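 active = activation above the run cutoff, the mean activation over all tested wells plus 3 SD, cut at about 12% in these data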;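 note: 0% = DMSO wells and 100% = maximal ATP response on the peak over basal ratio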
TAAR1 desens: counter-screen for human TAAR1 agonists: agonists that desensitize TAAR1; shares compounds with TAAR1 ag; CHO RD-HGA16 hTAAR1, Fluo-8 calcium, beta-PEA response inhibition; inhibition, % at 3 µM; 46% of 2,400 active; AID 651951;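 active = inhibition above the run cutoff, the mean inhibition of all test compounds plus 3 SD, cut at about 49% in these data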;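 note: beta-PEA stimulus applied at its EC80; loss of beta-PEA calcium signal after compound pretreatment read as receptor desensitization; 0% = DMSO with beta-PEA at EC80 and 100% = DMSO alone without agonist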
Ga16 nonsel ant: counter-screen for TAAR1 agonists: nonselective Ga16 antagonists; shares compounds with TAAR1 ag; CHO-Ga16 ATP-induced calcium, Fluo-8 fluorescence; inhibition, % at 3 µM; 39% of 2,400 active;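 active = inhibition above the plate's mean compound inhibition plus 3 SD, computed per plate, cut at about 22% in these data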;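 note: 0% = EC80 ATP with DMSO and 100% = DMSO wells without ATP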
* hit, by the source's call; x = no result shown. In the library only some 4.2% were active in any assay of this set; here they are far more common.

SMILES	TAAR1 antag	OX1R antag-1	CHO parental Ca	OX1R antag-2	GalR3 antag	TAAR1 ag	TAAR1 ag confirm	Ga16 ag counter	TAAR1 desens	Ga16 nonsel ant
FC(F)(F)c1ccc(Oc2ccc3c(C(F)(F)F)cc(C(F)(F)F)nc3n2)cc1	6	-4	3	4	-2	10	x	x	x	x
COc1cccc(Nc2nc(C(N)c3ccccc3)cs2)n1 (stereo not drawn)	25	x	x	x	-6	68*	66*	12*	41	20
N#Cc1nc(N2CCCCC2)nc(N2CCOCC2)n1	-8	-16	-9	11	-2	11	x	x	x	x
O=C(Nc1ccccc1)c1ccc(F)c(S(=O)(=O)N2CCOCC2)c1	5	-22	-4	10	-2	11	x	x	x	x
COc1ccc(C(=O)NCC(=O)N2CCN(C(=O)c3ccco3)CC2)cc1OC	4	x	x	x	-3	1	x	x	x	x
COc1cccc(/C=N/Nc2nc(Nc3ccccc3)nc(-n3nc(C)cc3C)n2)c1O	76*	22	34	59	-3	84*	49*	47*	76*	63*
CC(Oc1ccc(Br)cc1)C(=O)Nc1ccc(S(=O)(=O)NC2=NCCCCC2)cc1 (stereo not drawn)	72*	x	x	x	-7	95*	119*	78*	81*	47*
Cc1ccc(Nc2nc(N)c3ccccc3n2)cc1C	6	x	x	x	-12	68*	67*	2	54*	3
CCOC(=O)C1CCCN(C(=O)CN2C(=O)c3ccccc3C2=O)C1 (stereo not drawn)	9	-10	-8	22	-2	2	x	x	x	x
O=C(Cc1n[nH]c(=O)[nH]c1=O)N/N=C/c1ccccc1	19	7	-5	9	-9	66*	74*	0	55*	10
O=C(Cc1ccc(S(=O)(=O)N2CCOCC2)s1)Nc1ccc(N2CCOCC2)cc1	-11	7	-3	21	1	9	x	x	x	x
NC12CC3CC(CC(C3)C1)C2	4	13	5	6	x	1	x	x	x	x
Cc1ccc(C(=O)NCC2CCCN2S(=O)(=O)c2ccc(C)cc2)cc1 (stereo not drawn)	7	-2	-22	24	-5	1	x	x	x	x
Cc1cc(C)c(S(=O)(=O)NCCc2ccccc2)c(C)c1	0	-9	-13	22	-3	46*	52*	0	29	13
Cc1cc(C)cc(OCC(=O)Nc2ccc3c4c(cccc24)CC3)c1	81*	0	-6	7	1	102*	34	0	21	1
O=C(N[C@@H](Cc1cccnc1)C(=O)N1CCC[C@H]1C(=O)NCCc1ccccc1Cl)c1ccc(Cl)c(Cl)c1	91*	x	x	x	-8	71*	84*	5	103*	21
O=C(CNC(=O)c1ccccc1F)N/N=C\C=C\c1ccccc1	29	-9	1	-3	-4	42*	67*	0	56*	3
Cc1ccc(C(=O)N2CCc3ccccc32)cc1[N+](=O)[O-]	6	-9	-8	5	-7	-1	x	x	x	x
CCOC(=O)C(CC)n1cnc2sc3c(c2c1=O)CCC3 (stereo not drawn)	-15	5	9	18	1	-3	x	x	x	x
CCCn1cc(SCC(=O)NCc2ccco2)c2ccccc21	-4	-10	-15	16	-8	-2	x	x	x	x
Clc1nc(-c2ccccn2)nc2scc(-c3ccccc3)c12	-8	-15	-5	18	0	2	x	x	x	x
Cc1cccc(CS(=O)(=O)Cc2ccc(C(=O)NCCc3ccccc3)o2)c1	25	-30	-13	6	-6	48*	31	4	8	16
